Results published in ChEMBL document CHEMBL1151688, “Antiobesity designed multiple ligands: Synthesis of pyrazole fatty acid amides and evaluation as hypophagic agents” (Bioorg Med Chem, 2008).
Active and inactive are the calls of the source. No cut-off for these calls is given here.

Experiments:
[1] = test system: Mus musculus; experiment: Effect on rectal temperature in mouse at 3 mg/kg, ip after 15 mins; format: functional, organism-based; set-up: dose 3 mg/kg
In short: (§1)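 Adult male 129S1/SvImJ mice (25–30 g); rectal temperature measured with a probe at 3 cm depth before dosing and 15 min after ip injection; tests run 9:00–15:00 h; mean ± SEM.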

[2] = test system: Mus musculus; experiment: Inhibition of […]-induced decrease in locomotor activity in ip dosed mouse after 15 mins; format: functional, organism-based
[3] = biological target: T1, Peroxisome proliferator-activated receptor alpha (Homo sapiens) (UniProt Q07869); experiment: Activation of human PPARalpha assessed as receptor-GST-TIF2 interaction by GST pull down assay
T1 sequence (whole entry): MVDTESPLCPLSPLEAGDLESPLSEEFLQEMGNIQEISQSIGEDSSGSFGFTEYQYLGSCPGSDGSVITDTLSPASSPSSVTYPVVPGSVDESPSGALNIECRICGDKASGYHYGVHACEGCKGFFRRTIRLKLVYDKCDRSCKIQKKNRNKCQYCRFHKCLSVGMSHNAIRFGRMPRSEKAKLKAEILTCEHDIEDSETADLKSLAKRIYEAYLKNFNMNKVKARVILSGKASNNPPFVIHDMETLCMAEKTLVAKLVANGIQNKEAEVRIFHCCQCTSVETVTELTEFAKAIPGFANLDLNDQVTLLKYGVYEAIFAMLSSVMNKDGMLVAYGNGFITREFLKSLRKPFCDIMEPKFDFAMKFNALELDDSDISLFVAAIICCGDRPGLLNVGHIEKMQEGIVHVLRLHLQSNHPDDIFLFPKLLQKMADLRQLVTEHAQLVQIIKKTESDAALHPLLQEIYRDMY

[4] = test system: Mus musculus; experiment: Inhibition of […]-induced hypothermia in mouse assessed as rectal temperature at 3 mg/kg ip after 15 mins; format: functional, organism-based; set-up: dose 3 mg/kg
In short: (§2)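 Male 129S1/SvImJ mice given compound ip together with WIN 2 mg/kg ip; rectal temperature taken by probe at 3 cm depth before and 15 min after injection; compared with WIN alone by Student's t-test.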

[5] = test system: Rattus norvegicus; experiment: Inhibition of food intake in 24 hrs food-deprived Wistar rat assessed at 3 mg/kg, ip; format: functional, organism-based; set-up: dose 3 mg/kg
In short: (§3)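 Male Wistar rats (250–450 g), habituated to handling, food-deprived 24 h with water available; compound suspended in saline with Tween 80, given ip; 15 min later returned to home cage with weighed food; intake (g/kg) measured at 30, 60, 120 and 240 min; ≥8 rats per group, ANOVA vs vehicle.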

[6] = test system: Rattus norvegicus; experiment: Inhibition of food intake in 24 hrs food-deprived Wistar rat assessed at 0.3 mg/kg, ip; format: functional, organism-based; set-up: dose 0.3 mg/kg; in short: as §3
[7] = test system: Mus musculus; experiment: Inhibition of […]-induced hypothermia in mouse assessed as rectal temperature at 10 mg/kg ip after 15 mins; format: functional, organism-based; set-up: dose 10 mg/kg; in short: as §2
[8] = test system: Mus musculus; experiment: Effect on rectal temperature in mouse at 10 mg/kg, ip after 15 mins; format: functional, organism-based; set-up: dose 10 mg/kg; in short: as §1
[9] = biological target: Peroxisome proliferator-activated receptor alpha (Homo sapiens) (UniProt Q07869); experiment: Agonist activity at human PPARalpha expressed in human MCF7 cells coexpressing TIF2 by luciferase reporter gene assay

Row | SMILES | Activity [3] | Activity [4] | Activity [5] | Activity [6] | further results
1 | CCCCCCCCCCCCCCCCNC(=O)c1cc(-c2ccc(Cl)cc2)n(-c2ccccc2)n1 | inactive | inactive | – | – | Activity [1]: inactive; Activity [2]: Active
2 | CCCCCCCC/C=C\CCCCCCCCNC(=O)c1cc(-c2ccc(Cl)cc2)n(-c2ccc(Cl)cc2)n1 | Active | Active | inactive | inactive | –
3 | CCCCCCCCCCCCCCCCNC(=O)c1cc(-c2ccc(Cl)cc2)n(-c2ccc(Cl)cc2Cl)n1 | inactive | – | – | – | –
4 | CCCCCCCC/C=C\CCCCCCCCNC(=O)c1cc(-c2ccc(Cl)cc2)n(-c2ccc(Cl)cc2Cl)n1 | Active | – | – | – | –
5 | CCCCCCCC/C=C\CCCCCCCCNC(=O)c1cc(-c2ccc(Cl)cc2)n(-c2ccccc2)n1 | Active | inactive | Active | Active | Activity [1]: inactive
6 | CCCCCCCCCCCCCCCCNC(=O)c1cc(-c2ccc(Cl)cc2)n(-c2ccc(Cl)cc2)n1 | inactive | – | – | – | Activity [7]: inactive; Activity [8]: inactive
7 | Cc1c(C(=O)NN2CCCCC2)nn(-c2ccc(Cl)cc2Cl)c1-c1ccc(I)cc1 | – | – | – | – | Activity [9]: inactive
8 | CCCCCCCCCCCCCCCCNC(=O)c1nn(-c2ccc(Cl)cc2Cl)c(-c2ccc(Cl)cc2)c1C | inactive | – | inactive | inactive | –
9 | CCCCCCCC/C=C\CCCCCCCCNC(=O)c1nn(-c2ccc(Cl)cc2Cl)c(-c2ccc(Cl)cc2)c1C | Active | – | – | – | –
